Screening results from PubChem.
Sampled rows, rich in hits. Any-hit rate of the full collection: about 2.6%.
procasp3 activ: activates human procaspase-3; P42574; recombinant procaspase-3 D3A, Ac-DEVD-pNA absorbance 405 nm; activation, % at 8.5 µM; actives 0.11% (n = 330,000); AID 463141;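 active means activation above the mean of all tested compounds plus 3 SD, cut at about 21% in these data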;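 further: 0% = DMSO alone and 100% = DMSO wells spiked with extra 5 µM PC-3 D3A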
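Compound: 8.5 µM single point, 0.8% DMSO / Material: Autoprocessing-dead procaspase-3 D3A mutant enzyme / Timing: 1 h preincubation plus 2 h reaction at 25 °C / Medium: Zinc-free HEPES/NaCl buffer with 0.01% Triton X-100 at pH 7.4 / Technique: 405 nm absorbance of p-nitroaniline, reads at 0 and 120 min / Repeats: one well per compound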
proCasp7 act: counter-screen for procaspase-3 activators: activators of human procaspase-7; recombinant procaspase-7, Ac-DEVD-pNA absorbance 405 nm; D23A/D198A/D206A triple mutant, cannot self-cleave; scale: DMSO 0, 5 µM enzyme 100; actives 0.093% (n = 330,000); AID 463210; P55210; activation, % at 8.5 µM;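 active means percent activation above the screen-wide mean plus 3 SD, cut at about 25% in these data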
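Material: Procaspase-7 triple mutant (PC-7 D3A) | Quantity: 2 µM procaspase-7 mutant as dispensed | Reagent: DEVD-pNA substrate | Times: 1 h preincubation, 2 h reaction | Technique: 405 nm absorbance of p-nitroaniline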
PolyA inh: inhibitors of polyadenylation in S. cerevisiae; S. cerevisiae SKY197-pL101 polyadenylation reporter, beta-gal luminescence; efflux-impaired pdr1/pdr3 knockout yeast; score 100 = 6 SD above DMSO; activity score, % at 12 µM; actives 0.02% (n = 300,000); AID 1875;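 active means lowest replicate activity score at least 50, where 100 means six control SD above control mean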;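 further: yeast exposed to compound for 9 h at 30 °C; higher score means more reporter readthrough which indicates perturbed polyadenylation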
AHR activator: activates the human aryl hydrocarbon receptor. P35869. AHR-responsive luciferase reporter cells, luminescence. activation, % at 5 µM. actives 2.5% (n = 320,000). AID 2796; in the data active means activation above about 47%;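 further: 0% = vehicle wells and 100% = reference agonist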
Target sequence (P35869 whole entry, looked up): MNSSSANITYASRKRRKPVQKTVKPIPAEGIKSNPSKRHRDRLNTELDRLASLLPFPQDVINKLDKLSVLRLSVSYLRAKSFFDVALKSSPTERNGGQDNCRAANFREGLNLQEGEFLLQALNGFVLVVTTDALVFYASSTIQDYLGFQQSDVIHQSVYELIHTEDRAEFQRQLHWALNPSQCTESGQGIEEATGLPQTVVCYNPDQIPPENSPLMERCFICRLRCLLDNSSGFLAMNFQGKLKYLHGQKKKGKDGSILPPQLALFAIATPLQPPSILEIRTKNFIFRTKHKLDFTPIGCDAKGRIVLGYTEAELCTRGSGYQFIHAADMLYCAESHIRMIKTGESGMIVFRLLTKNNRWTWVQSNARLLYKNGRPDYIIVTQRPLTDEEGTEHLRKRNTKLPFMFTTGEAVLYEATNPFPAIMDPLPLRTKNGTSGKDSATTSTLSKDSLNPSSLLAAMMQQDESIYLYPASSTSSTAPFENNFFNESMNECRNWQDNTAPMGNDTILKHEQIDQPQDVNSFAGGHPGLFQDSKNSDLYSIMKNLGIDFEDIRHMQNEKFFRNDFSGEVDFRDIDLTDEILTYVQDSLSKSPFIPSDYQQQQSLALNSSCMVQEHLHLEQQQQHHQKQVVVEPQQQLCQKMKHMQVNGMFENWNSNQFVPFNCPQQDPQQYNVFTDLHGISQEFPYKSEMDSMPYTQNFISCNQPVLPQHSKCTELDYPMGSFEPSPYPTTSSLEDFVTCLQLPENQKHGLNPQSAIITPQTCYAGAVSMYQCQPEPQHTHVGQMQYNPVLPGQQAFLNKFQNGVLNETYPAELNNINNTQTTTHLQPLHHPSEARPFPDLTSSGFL
Starred values were filed as active, the others as inactive.

Screening CCOC(=O)C(=CN=C(N)Nc1nc2ccccc2o1)C(=O)OCC returned procasp3 activ 9, proCasp7 act 3, PolyA inh -6 and AHR activator 63*.
Screening Clc1cc(Cl)cc(CN2CCSCC2)c1 returned procasp3 activ -1, proCasp7 act 3, PolyA inh 14 and AHR activator -2.
For CCOC(=O)c1ccc(NC(=O)c2ccc(NS(C)(=O)=O)cc2)cc1 the results were procasp3 activ 0, proCasp7 act 2, PolyA inh 20 and AHR activator 0.
`CCC(=O)Nc1ccc(C(=O)CSc2nc(N)cc(N)n2)cc1` gave procasp3 activ -4, proCasp7 act -1, PolyA inh -17 and AHR activator 3.
`O=C(NCCc1c[nH]c2ccccc12)c1cncc(Br)c1` gave procasp3 activ 4, proCasp7 act 8, PolyA inh -3 and AHR activator 49*.
`COC(=O)CNc1c(-c2ccccn2)nc2ccc(Br)cn12` gave procasp3 activ -6, proCasp7 act 8, PolyA inh -14 and AHR activator 62*.
O=C1C=C(c2ccc(-c3ccccc3)c(F)c2)C[C@@H](c2ccc3c(c2)OCO3)C1 was read as procasp3 activ 5, proCasp7 act -1 and AHR activator 3.
Cn1c(=N)n(CC(=O)c2ccc(Br)cc2)c2ccccc21 was read as procasp3 activ -4, proCasp7 act 0, PolyA inh -8 and AHR activator 55*.
Screening O=C(Nc1ccccc1)C1CCCN(C(=O)c2ccc(Cl)cc2)C1 (stereo not drawn) returned procasp3 activ 2, proCasp7 act -10, PolyA inh -10 and AHR activator -2.
`COc1ccc(/C=N/NC(=O)c2ccc(COc3ccccc3Cl)o2)cc1` gave procasp3 activ -1, proCasp7 act 4, PolyA inh -8 and AHR activator 62*.
For CCC(CC)C(=O)Nc1nnc(-c2cccs2)s1 the results were procasp3 activ -1, proCasp7 act -10, PolyA inh -11 and AHR activator 73*.
Screening Cc1nc(Nc2ccccc2F)c2oc3ccccc3c2n1 returned procasp3 activ 3, proCasp7 act -2, PolyA inh -34 and AHR activator 56*.
`Cc1n[nH]c(=S)n1/N=C/c1ccccc1OCc1ccc(Cl)cc1Cl` gave procasp3 activ 5, proCasp7 act -4, PolyA inh 5 and AHR activator 49*.
`S=C(NCc1ccccc1)Nc1ccc(Oc2ccccc2)cc1` gave procasp3 activ 1, proCasp7 act 5, PolyA inh -6 and AHR activator 74*.
c1ccc(-c2noc(-c3ccc4c(c3)OCO4)n2)nc1 was read as procasp3 activ 7, proCasp7 act 5, PolyA inh 6 and AHR activator -7.
Cc1ccc(S(=O)(=O)NC(=O)N(CCC#N)Cc2ccccc2)cc1 was read as procasp3 activ 5, proCasp7 act 4, PolyA inh 6 and AHR activator 0.
For CS(=O)(=O)c1ccc2nc(NC(=O)CCS(=O)(=O)c3ccccc3)sc2c1 the results were procasp3 activ -1, proCasp7 act 3, PolyA inh 12 and AHR activator 3.
For CCN1CCN(CCCNC(=O)C2CCN(c3nnc(-n4c(C)ccc4C)s3)CC2)CC1 the results were procasp3 activ 5, proCasp7 act 6, PolyA inh 8 and AHR activator 51*.
N#Cc1c(C(F)(F)F)cc(-c2ccco2)nc1SCc1ccccn1 was read as procasp3 activ -5, proCasp7 act -11, PolyA inh 1 and AHR activator 60*.
`Cc1c(NC(=O)c2cccc(NC(=O)COc3cccc(Br)c3)c2)c(=O)n(-c2ccccc2)n1C` gave procasp3 activ -4, proCasp7 act 0 and AHR activator 2.
For Cn1c(SCC(=O)NCC2CCCO2)ncc(C(=O)Nc2ccc(Cl)cc2)c1=O (stereo not drawn) the results were procasp3 activ 4, proCasp7 act -3, PolyA inh 16 and AHR activator 56*.
O=C(N/N=C/c1c[nH]c2ccccc12)c1cc(-c2ccccc2)n[nH]1 was read as procasp3 activ 2, proCasp7 act -6, PolyA inh 2 and AHR activator 38.
`CC(=O)Nc1ccc(SC[C@H](CC(C)C)N2CCN(CCc3ccccc3)CCC2=O)cc1` gave procasp3 activ -16, proCasp7 act -12, PolyA inh 0 and AHR activator 48*.
`CCc1nnc(N2C(=O)c3ccccc3C2(O)c2ccccc2)s1` (stereo not drawn) gave procasp3 activ -5, proCasp7 act 3, PolyA inh 3 and AHR activator 5.
Screening COc1ccccc1NC(=O)c1nnn(CC(=O)Nc2ccccc2)c1N returned procasp3 activ -3, proCasp7 act 7, PolyA inh 5 and AHR activator 47*.
Screening COc1cccc2cc3c(=O)n(-c4ccccc4)nc-3oc12 returned procasp3 activ 2, proCasp7 act 0, PolyA inh -9 and AHR activator 49*.
For O=C(OCC(=O)N1CCCC1=O)C1CCN(S(=O)(=O)c2c(Cl)cccc2Cl)CC1 the results were procasp3 activ 6, proCasp7 act 4, PolyA inh -17 and AHR activator 1.
Screening COC(=O)C1=C(C)NC(C)=C(C(=O)OC)C1c1ccc2ccccc2n1 returned procasp3 activ 4, proCasp7 act 11, PolyA inh 0 and AHR activator 22.
C=CCOc1c(Br)cc(CNc2ccc(NC(=O)C(C)C)c(OC)c2)cc1OCC was read as procasp3 activ 0, proCasp7 act 1, PolyA inh 15 and AHR activator 67*.
O=C(COc1ncnc2ccc(Br)cc12)Nc1ccc(N2CCOCC2)cc1 was read as procasp3 activ 4, proCasp7 act 5, PolyA inh -24 and AHR activator 21.
For CCC(=O)c1ccc(OC(=O)N2CCOCC2)cc1 the results were procasp3 activ -1, proCasp7 act 3, PolyA inh 9 and AHR activator 8.
`CCOc1ccccc1/C=N/n1c(COc2ccccc2)n[nH]c1=S` gave procasp3 activ -2, proCasp7 act -17, PolyA inh -31 and AHR activator 9.
Clc1ccc2nc(SCc3nnc(-c4ccccc4)o3)[nH]c2c1 was read as procasp3 activ 3, proCasp7 act -3, PolyA inh -21 and AHR activator 6.
For O=C(Nc1c(C(=O)N2CCC(N3CCCCC3)CC2)oc2ccccc12)c1ccc(F)cc1 the results were procasp3 activ 8, proCasp7 act 4, PolyA inh -11 and AHR activator -6.
`c1ccc(CNc2nc3ccccc3n3cnnc23)nc1` gave procasp3 activ 3, proCasp7 act 13, PolyA inh 0 and AHR activator 50*.
For COc1ccccc1NC(=O)CSc1ccc2nnc(-c3cccnc3)n2n1 the results were procasp3 activ -1, proCasp7 act 7, PolyA inh -14 and AHR activator 79*.
`COCCOC(=O)c1[nH]c2c(c1C)C(=O)CC(c1ccco1)C2` (stereo not drawn) gave procasp3 activ -2, proCasp7 act 1, PolyA inh 3 and AHR activator 56*.
